This is an account of results in ChEMBL document CHEMBL4024765 (J Med Chem, 2017).

Structures are written as SMILES. A value given as a limit tells only on which side of the number the result lay.

Tested on in the first data set: not listed separately
Nature of the data set: Inhibition of beta hematin formation by detergent based assay.
Conditions: not given
The procedure, abridged: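 β-hematin formation from hematin in 1 M acetate buffer pH 4.9 with NP40 detergent, compound serially diluted from 20 mM DMSO stock; ~5 h at 37 °C. Free heme complexed with pyridine/acetone/HEPES pH 7.4 solution, absorbance at 405 nm; IC50 from dose-response curves.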
Broadly, the IC50 is the concentration needed to halve the response being measured. Read a high IC50 as weaker potency. `CCN(CC)CCCC(C)Nc1ccnc2cc(Cl)ccc12` (stereo not given) [CHLOROQUINE PHOSPHATE] returned an IC50 of 26.1 µM.

Tested on in a further data set: not listed separately
Nature of the data set: Kinetic solubility of compound in simulating fasting state biorelevant media at pH 6.5 after 2 hrs by shake flask method. It is filed as physicochemical. The settings on record: fasted-state simulating biorelevant medium, read-out: Kinetic_solubility.
Turning to `COC(=O)[C@H]1[C@H]2C[C@@H]3c4[nH]c5cc(OC)ccc5c4CCN3C[C@H]2C[C@@H](OC(=O)c2cc(OC)c(OC)c(OC)c2)[C@@H]1OC` [RESERPINE], the solubility kinetic at 2 h was below 5 µM.

The test system of a further data set is Plasmodium falciparum. As to the kind of experiment: Decrease in hemozoine formation in chloroquine-sensitive synchronized ring stage of Plasmodium falciparum NF54 after 32 hrs by flow cytometric analysis.
Conditions: not given
The data set is classed as functional. The essentials:
(§1)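 Sorbitol-synchronized (5%) ring-stage cultures exposed to compound at multiples of IC50 for 32 h; trophozoites freed with 0.05% saponin, PBS-washed, counted by hemocytometer and flow cytometry. Hypotonic lysis/sonication, then sequential SDS/pyridine fractionation into hemoglobin, free heme and hemozoin (SDS/NaOH) fractions; each measured by UV-vis as Fe(III) heme-pyridine complex.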
With `CN(Cc1ccccc1)Cc1cccc(CNc2ccnc3cc(Cl)ccc23)c1` [listing 1 of 2 here], the Activity result was “Dose-dependent effect”.
The same measure, in the same setting: with `CCN(CC)CCCC(C)Nc1ccnc2cc(Cl)ccc12` (stereo not given) the entry was “Dose-dependent effect”.

The next data set relates to Plasmodium berghei. Nature of the data set: Antimalarial activity against chloroquine-sensitive Plasmodium berghei ANKA infected in C57BL/6 mouse assessed as supression of parasitemia at 30 mg/kg, po administered for 4 consecutive days starting at 2 hrs post infection by peter's test relative to control. The data set is classed as functional.
Conditions: not given
The essentials:
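P. berghei ANKA passaged in C57BL/6 donor; test mice infected ip with 200 μL of 1 × 10⁷ parasitized erythrocytes in PBS. Oral dosing 30 mg/kg at 2 h post-infection, then daily D0–D3; PBS-dosed controls. Parasitemia read on D4 from Giemsa-stained, methanol-fixed tail thin films; suppression relative to control.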
`CCN(CC)CCCC(C)Nc1ccnc2cc(Cl)ccc12` (stereo not given) [CHLOROQUINE]: the Activity was 91.2%.
With `CN(Cc1ccccc1)Cc1cccc(CNc2ccnc3cc(Cl)ccc23)c1` [listing 2 of 2 here], the Activity is 99.9%.

A further data set has as its system Plasmodium falciparum. As to the kind of experiment: Increase in free heme levels in chloroquine-sensitive synchronized ring stage of Plasmodium falciparum NF54 after 32 hrs by flow cytometric analysis. The data set is classed as functional.
Conditions: not given
The essentials: as §1
Turning to `CN(Cc1ccccc1)Cc1cccc(CNc2ccnc3cc(Cl)ccc23)c1` [listing 1 of 2 here], the Activity result is “Dose-dependent effect”.
Take `CCN(CC)CCCC(C)Nc1ccnc2cc(Cl)ccc12` (stereo not given): the Activity result is “Dose-dependent effect”.

Another data set has as its system Plasmodium falciparum. As to the kind of experiment: Increase in hemoglobin levels in chloroquine-sensitive synchronized ring stage of Plasmodium falciparum NF54 after 32 hrs by flow cytometric analysis. It is filed as functional.
Conditions: not given
The essentials: as §1
Take `CN(Cc1ccccc1)Cc1cccc(CNc2ccnc3cc(Cl)ccc23)c1` [listing 1 of 2 here]: the Activity entry is “Dose-dependent effect”.
Consider `CCN(CC)CCCC(C)Nc1ccnc2cc(Cl)ccc12` (stereo not given), for which the Activity result is “Dose-dependent effect”.
